Compounds with a hit are over-represented: about 4% of the library has one in this group of screens.
S1P3 antagonist: S1P3 (human) receptor antagonism; CHO S1P3 NFAT-BLA reporter, FRET fluorescence, antagonist mode; inhibition, % at 4.98 µM; 0.27% of 170,000 active; AID 485;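 active = inhibition above the plate cutoff, the mean inhibition of test wells on that plate plus 3 SD, cut at about 28% in these data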;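 note: cells challenged with S1P at its EC80 of 0.8 µM; blue over green emission ratio from cleaved BLA substrate after 4 h stimulation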
Mdm2 ligase inh: inhibitors of human Mdm2 E3 ubiquitin ligase. 0.11% of 210,000 active. AID 1230. signal enhancement, % at 5 µM. cell-based MDM2 ubiquitination luciferase reporter, 2 h; 0 = plate control, 100 = twice control, blank-subtracted;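 active = signal enhancement of 30% or more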;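 note: luminescence tracks abundance of the self-degrading MDM2-luciferase fusion protein; higher signal means inhibition of MDM2 E3 ligase activity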
Target sequence (Q00987 whole entry, looked up, the tested form may be a part): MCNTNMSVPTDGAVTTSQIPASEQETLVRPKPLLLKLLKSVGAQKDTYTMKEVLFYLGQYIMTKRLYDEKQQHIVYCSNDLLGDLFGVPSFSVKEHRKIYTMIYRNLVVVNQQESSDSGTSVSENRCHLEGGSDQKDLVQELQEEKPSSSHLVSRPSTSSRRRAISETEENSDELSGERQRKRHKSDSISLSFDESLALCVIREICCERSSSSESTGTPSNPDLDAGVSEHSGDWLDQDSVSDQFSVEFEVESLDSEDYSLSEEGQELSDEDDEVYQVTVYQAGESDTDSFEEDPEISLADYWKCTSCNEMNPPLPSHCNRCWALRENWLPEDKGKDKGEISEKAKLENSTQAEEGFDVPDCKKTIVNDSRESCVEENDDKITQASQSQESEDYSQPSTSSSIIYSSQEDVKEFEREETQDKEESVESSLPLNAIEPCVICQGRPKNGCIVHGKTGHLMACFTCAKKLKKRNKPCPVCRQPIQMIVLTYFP
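Test system: mammalian cells stably expressing self-ubiquitinating, self-degrading MDM2 E3–luciferase fusion; Amount: 2000 cells in each well; Medium: DMEM; Schedule: 4 h settle plus 2 h compound, 37 °C; Technique: SteadyLite luciferase luminescence after 15 min room-temperature reagent incubation; Benchmarks: plate control and blank wells.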
CHOP inh: CHOP inhibition in unfolded protein response; CHO-K1 CHOP-promoter luciferase, tunicamycin-induced, 15-18 h; inhibition, % at 10 µM; 3.8% of 220,000 active;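 active = compounds that reduced the stress-induced luciferase reporter signal by more than about 70% of percent inhibition, limit read from the data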
Hsp70 activator: Hsp70 transcriptional activation, primary screen; HeLa Hsp70 promoter luciferase reporter, luminescence; scaled: vehicle 0, proteasome-inhibitor control 100%; activation, % at 10 µM; 0.04% of 200,000 active; AID 1203;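 active = activation above the mean across all tested compounds plus 3 SD, cutoff set per campaign, cut at about 5.5% in these data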
Numbers stand for hits.

Screening Cc1cc(NC(=O)C2CC(c3cccc(Br)c3)=NO2)no1 (stereo unspecified) returned S1P3 antagonist inactive, Mdm2 ligase inh inactive, CHOP inh 73.4 and Hsp70 activator inactive.
Screening CSc1nc(C)cc(SCC(=O)Nc2ccc(Cl)cc2Cl)n1 returned Mdm2 ligase inh inactive, CHOP inh 87 and Hsp70 activator inactive.
For CC(C)CC(c1nnnn1CC1CCCO1)N1CCN(c2cccc(Cl)c2)CC1 (stereo unspecified) the results were S1P3 antagonist inactive, Mdm2 ligase inh inactive, CHOP inh 83 and Hsp70 activator inactive.
`Cc1ccc(N=C2SCCCN2C(=O)c2ccco2)cc1Cl` gave Mdm2 ligase inh inactive, CHOP inh 80 and Hsp70 activator inactive.
O=c1c([N+](=O)[O-])c(N2CCCCC2)c2ccccc2n1-c1ccccc1 was read as Mdm2 ligase inh inactive, CHOP inh inactive and Hsp70 activator inactive.
`CCOc1ccc(CN(C)C(=O)CCl)cc1` gave S1P3 antagonist inactive, Mdm2 ligase inh inactive, CHOP inh inactive and Hsp70 activator inactive.
Screening O=[N+]([O-])c1ccccc1Oc1ncccc1[N+](=O)[O-] returned S1P3 antagonist inactive, Mdm2 ligase inh inactive, CHOP inh inactive and Hsp70 activator inactive.
Screening Cc1nnc(SCc2cc(=O)[nH]c(/N=C(\N)Nc3ccccc3Sc3ccccc3)n2)s1 returned S1P3 antagonist inactive, Mdm2 ligase inh inactive, CHOP inh inactive and Hsp70 activator inactive.
CCCCCCCCCCS(=O)(=O)N/N=C/c1ccc(O)cc1 was read as S1P3 antagonist inactive, Mdm2 ligase inh inactive, CHOP inh inactive and Hsp70 activator inactive.
For CC(=O)N1c2ccccc2Nc2ccccc21 the results were S1P3 antagonist inactive, Mdm2 ligase inh inactive, CHOP inh inactive and Hsp70 activator inactive.
`Cc1nc(SCC(=O)NCc2ccccc2)c2oc3ccccc3c2n1` gave Mdm2 ligase inh inactive, CHOP inh 72 and Hsp70 activator inactive.
O=C(Nc1cccc(Cl)c1N1CCCC1)c1cccc(-c2cc3ccccc3oc2=O)c1 was read as Mdm2 ligase inh inactive, CHOP inh inactive and Hsp70 activator inactive.
`O=c1c[n+]([O-])c2ccccc2n1OCc1c(F)cccc1F` gave S1P3 antagonist inactive, Mdm2 ligase inh inactive, CHOP inh 88 and Hsp70 activator inactive.
CC1CCCN(C(=O)C2CCN(CC3CC=CCC3)CC2)C1 (stereo unspecified) was read as S1P3 antagonist inactive, Mdm2 ligase inh inactive, CHOP inh inactive and Hsp70 activator inactive.
`Cc1cc(C)nc(Nc2ncc(O)n2-c2ccc(C)c(Cl)c2)n1` gave S1P3 antagonist inactive, Mdm2 ligase inh inactive, CHOP inh 80 and Hsp70 activator inactive.
`COc1ccc(N2CCN(C(=O)C3CCC(Cn4c(=S)[nH]c5ccccc5c4=O)CC3)CC2)cc1` (stereo unspecified) gave Mdm2 ligase inh inactive, CHOP inh 71 and Hsp70 activator inactive.
`COc1ccc(N2CCN(C(c3cccc(OC)c3OC)c3nnnn3C3CCCC3)CC2)cc1` (stereo unspecified) gave S1P3 antagonist inactive, Mdm2 ligase inh inactive, CHOP inh 74 and Hsp70 activator inactive.
COC(=O)N/N=C/c1cc(Cl)cc(Cl)c1OCc1ccccc1 was read as S1P3 antagonist inactive, Mdm2 ligase inh inactive, CHOP inh 74 and Hsp70 activator inactive.
COc1ccc(S(=O)(=O)NC(CC(=O)NCCc2ccc(OC)c(OC)c2)c2ccco2)cc1 (stereo unspecified) was read as S1P3 antagonist 94, Mdm2 ligase inh inactive, CHOP inh inactive and Hsp70 activator inactive.
NCCCCNS(=O)(=O)c1cccc2c(Cl)cccc12 was read as CHOP inh inactive.
For CCOC(=O)c1ccccc1NC(=O)C1COc2ccccc2O1 (stereo unspecified) the results were S1P3 antagonist inactive, Mdm2 ligase inh inactive, CHOP inh 74 and Hsp70 activator inactive.
CCOC(=O)c1nnn(-c2nonc2-n2cccc2)c1CN1CCCCC1 was read as S1P3 antagonist inactive, Mdm2 ligase inh inactive, CHOP inh 87 and Hsp70 activator inactive.
For COc1ccccc1N(CC(=O)NC1CCCCC1)C(=O)CCC(=O)Nc1ccccn1 the results were S1P3 antagonist inactive, Mdm2 ligase inh inactive, CHOP inh inactive and Hsp70 activator inactive.
Screening O=C(Nc1cccc(-c2cnc3ccccc3n2)c1)c1ccccc1 returned Mdm2 ligase inh inactive, CHOP inh inactive and Hsp70 activator inactive.
Screening CC1CCN(S(=O)(=O)c2ccc3nc(-c4ccccn4)cc(C(=O)NCCN(C)Cc4ccccc4)c3c2)CC1 returned S1P3 antagonist inactive, Mdm2 ligase inh inactive, CHOP inh inactive and Hsp70 activator inactive.
Screening O=C(CN1CCC(C(=O)O)CC1)Nc1ccccc1Oc1ccccc1 returned S1P3 antagonist inactive, Mdm2 ligase inh inactive and CHOP inh inactive.
`CCN1CCN(C(c2cccs2)C(C)NS(=O)(=O)c2ccc(F)cc2)CC1` (stereo unspecified) gave S1P3 antagonist inactive, Mdm2 ligase inh inactive, CHOP inh 73 and Hsp70 activator inactive.
CCc1ccc(O)c(N=Cc2cccc(C)c2O)c1 was read as S1P3 antagonist inactive, Mdm2 ligase inh inactive, CHOP inh 76 and Hsp70 activator inactive.
Screening CCOc1cccc2sc(Nc3nc4ccc(NC(C)=O)cc4s3)nc12 returned S1P3 antagonist inactive, Mdm2 ligase inh inactive, CHOP inh inactive and Hsp70 activator inactive.
For O=C(CSc1nc(-c2ccccc2)c(-c2ccccc2)o1)Nc1nncs1 the results were Mdm2 ligase inh inactive, CHOP inh 72 and Hsp70 activator inactive.
Screening Cc1cc(C)nc(Nc2ncc(O)n2-c2ccc(C)c(C)c2)n1 returned Mdm2 ligase inh inactive, CHOP inh inactive and Hsp70 activator inactive.
Cc1ccccc1NC(=S)NC(NC(=O)COc1ccccc1)C(Cl)(Cl)Cl (stereo unspecified) was read as Mdm2 ligase inh inactive, CHOP inh 83 and Hsp70 activator inactive.
For COc1ccc(/C=N/NC(=S)Nc2ccccc2)cc1COc1cccc(C)c1C the results were S1P3 antagonist inactive and CHOP inh 91.
`Cc1cc2ncn(C(=O)N3CCC(C)CC3)c2cc1C` gave Mdm2 ligase inh 38, CHOP inh inactive and Hsp70 activator inactive.
`COC(=O)c1cn(NC(=O)Cc2c(F)cccc2Cl)c(=O)c2ccccc12` gave S1P3 antagonist inactive, Mdm2 ligase inh inactive, CHOP inh inactive and Hsp70 activator inactive.
`CC(=O)c1c(C)nn(CC(O)COc2ccc3c(c2)CCC3)c1C` (stereo unspecified) gave S1P3 antagonist inactive, Mdm2 ligase inh inactive, CHOP inh inactive and Hsp70 activator inactive.
`C=CCc1cccc(C=Nc2cc(Br)ccc2O)c1O` gave S1P3 antagonist inactive, Mdm2 ligase inh inactive, CHOP inh 98 and Hsp70 activator inactive.
`CC(C)c1nc(N2CCN(C(=O)c3ccco3)CC2)c2c3c(sc2n1)CCCC3` gave S1P3 antagonist inactive, Mdm2 ligase inh inactive, CHOP inh 74 and Hsp70 activator inactive.
Screening Cc1ccc(S(=O)(=O)NCCC(=O)N2CCN(Cc3ccccc3)CC2)cc1 returned S1P3 antagonist inactive, Mdm2 ligase inh inactive, CHOP inh 82 and Hsp70 activator inactive.

Screens (PubChem)
